Activity calls are given as the source filed them. No cut-off for these calls is given here.
Tests used:
[1] = (§1) Cytotoxicity against human MOLT3 cells assessed as reduction in cell viability after 48 hrs by XTT assay; format: functional, cell-based; settings: MOLT-3, 48 h
In short: (§2)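 Suspension cells plated at 10,000–20,000 cells/well and pre-incubated 24 h at 37 °C, 5% CO₂. Serial compound dilutions were added in an equal volume of medium, with etoposide and/or doxorubicin as positive controls and DMSO as negative control, then incubated 48 h more. Viable cells were read by XTT. IC50 is taken as 50% growth inhibition versus the DMSO control.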

[2] = (§3) Cytotoxicity against human HuCCa1 cells assessed as reduction in cell viability after 48 hrs by MTT assay; format: functional, cell-based; settings: HuCC-A1, 48 h
In short: (§4)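 Adherent cells plated at 10,000–20,000 cells/well and allowed 24 h at 37 °C (5% CO₂) before an equal volume of medium with serially diluted compound was added. Etoposide and/or doxorubicin were positive controls and DMSO the negative control. After a further 48 h, surviving cells were measured by MTT. IC50 is the concentration giving 50% growth inhibition relative to the DMSO control.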

[3] = system: HepG2; experiment: Cytotoxicity against human HepG2 cells assessed as reduction in cell viability after 48 hrs by MTT assay; format: functional, cell-based; settings: for IC50: HepG2, 48 h; in short: as §4
[4] = system: A549; experiment: Cytotoxicity against human A549 cells assessed as reduction in cell viability after 48 hrs by MTT assay; format: functional, cell-based; settings: for IC50: A549, 48 h; in short: as §4
[5] = system: Plasmodium falciparum; experiment: Antimalarial activity against multidrug-resistant Plasmodium falciparum K1 after 24 hrs by [3H]hypoxanthine incorporation assay; format: functional, organism-based
In short: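 P. falciparum K1 kept in RPMI 1640 with 20 mM HEPES, NaHCO₃, 10% human serum and 3% erythrocytes at 37 °C under 3% CO₂, passaged daily. Early ring-stage parasites (1% parasitemia, 1.5% erythrocytes) were exposed to compound (0.1% DMSO final) for 24 h. [3H]hypoxanthine was then added for a further 24 h. Incorporation was counted by scintillation and expressed as percent parasite growth.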

[6] = system: Vero; experiment: Cytotoxicity against african green monkey Vero cells assessed as reduction in cell viability after 4 days by green fluorescent protein detection method; format: cell-based; settings: chlorocebus sabaeus, 96 h
In short: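 GFP-expressing Vero cells (stably transfected with pEGFP-N1) seeded at 3.3 × 10⁴ cells/mL onto compounds prediluted in 0.5% DMSO; 4 days at 37 °C, 5% CO₂. Fluorescence read at ex 485/em 535 nm, day-0 background subtracted. IC50 from dose-response curves over 6 concentrations (3-fold serial dilutions). Ellipticine positive control, 0.5% DMSO negative control.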

[7] = system: MOLT-3; experiment: as §1; format: functional, cell-based; in short: as §2
[8] = system: HuCC-A1; experiment: as §3; format: functional, cell-based; in short: as §4
[9] = system: HepG2; experiment: Ratio of etoposide IC50 to compound IC50 for human HepG2 cells assessed as reduction in cell viability after 48 hrs by MTT assay; format: functional
[10] = Plasmodium falciparum, K1, read-out: IC50

Row | Compound | IC50 [1] [µM] | IC50 [2] [µM] | IC50 [3] [µM] | IC50 [4] [µM] | IC50 [5, 10] [µM] | IC50 [6] [µM] | Activity [7] | IC50 [5] | Activity [6] | Activity [8] | Activity [3] | Activity [4] | Ratio IC50 [9]
1 | COc1cc([C@@H]2c3cc4c(cc3[C@@H](O[C@@H]3O[C@@H]5CO[C@@H](C)O[C@H]5[C@H](O)[C@H]3O)[C@H]3COC(=O)[C@H]23)OCO4)cc(OC)c1O [ETOPOSIDE] | 0.051 | – | – | – | – | – | – | – | – | – | – | – | –
2 | COc1cccc(/C=C/C(=O)c2cccc(-n3cc(COc4ccc5ccc(=O)oc5c4)nn3)c2)c1OC | 5.16 | 11.1 | 15.7 | 31.4 | 6.63 | 35 | – | – | – | – | – | – | –
3 | COc1cccc(/C=C/C(=O)c2ccc(-n3cc(COc4ccc5ccc(=O)oc5c4)nn3)cc2)c1OC | – | 4.81 | 8.18 | 7.95 | – | – | inactive | Not Active | Non-toxic | – | – | – | –
4 | COc1cc(/C=C/C(=O)c2ccc(-n3cc(COc4ccc5ccc(=O)oc5c4)nn3)cc2)cc(OC)c1OC | 79.5 | – | – | – | – | – | – | Not Active | Non-toxic | inactive | inactive | inactive | –
5 | COc1ccc(/C=C/C(=O)c2cccc(-n3cc(COc4cc(=O)oc5ccccc45)nn3)c2)c(OC)c1OC | 1.13 | 6.13 | – | – | 7.47 | – | – | – | Non-toxic | – | inactive | inactive | –
6 | COc1ccc(/C=C/C(=O)c2cccc(-n3cc(COc4ccc5ccc(=O)oc5c4)nn3)c2)c(OC)c1OC | 3.89 | – | – | – | 13 | – | – | – | Non-toxic | inactive | inactive | inactive | –
7 | COc1ccc(/C=C/C(=O)c2ccc(-n3cc(COc4cc(=O)oc5ccccc45)nn3)cc2)c(OC)c1OC | 12.3 | – | 22.9 | – | 1.6 | – | – | – | Non-toxic | inactive | – | inactive | –
8 | COc1ccc(/C=C/C(=O)c2cccc(-n3cc(COc4cc(=O)oc5ccccc45)nn3)c2)cc1OC | 3.91 | 38.6 | – | – | – | – | – | Not Active | Non-toxic | – | inactive | inactive | –
9 | COc1ccc(/C=C/C(=O)c2ccc(-n3cc(COc4ccc5ccc(=O)oc5c4)nn3)cc2)c(OC)c1OC | 22.5 | – | – | – | – | – | – | Not Active | Non-toxic | inactive | inactive | inactive | –
10 | Cc1c2ccncc2c(C)c2c1[nH]c1ccccc12 [ELLIPTECINE] | – | – | – | – | – | 1.94 | – | – | – | – | – | – | –
11 | COc1cc(/C=C/C(=O)c2ccc(-n3cc(COc4cc(=O)oc5ccccc45)nn3)cc2)cc(OC)c1OC | 6.58 | – | – | – | – | – | – | Not Active | Non-toxic | inactive | inactive | inactive | –
12 | COc1ccc(/C=C/C(=O)c2cccc(-n3cc(COc4ccc5ccc(=O)oc5c4)nn3)c2)cc1OC | 3.12 | 33.4 | – | – | – | – | – | Not Active | Non-toxic | – | inactive | inactive | –
13 | COc1cccc(/C=C/C(=O)c2cccc(-n3cc(COc4cc(=O)oc5ccccc45)nn3)c2)c1OC | 0.53 | 2.36 | 4.26 | 18.1 | 4.73 | 3.91 | – | – | – | – | – | – | 7
14 | C[C@H]1[C@@H](O)O[C@@H]2O[C@@]3(C)CC[C@H]4[C@H](C)CC[C@@H]1[C@@]24OO3 [ARTENIMOL] | – | – | – | – | 0.0011 | – | – | – | – | – | – | – | –
15 | COc1cccc2c1C(=O)c1c(O)c3c(c(O)c1C2=O)C[C@@](O)(C(=O)CO)C[C@@H]3O[C@H]1C[C@H](N)[C@H](O)[C@H](C)O1 [DOXORUBICIN] | – | 0.83 | – | – | – | – | – | – | – | – | – | – | –

Reference: ChEMBL document CHEMBL3351873, “Synthesis, biological evaluation and molecular docking of novel chalcone-coumarin hybrids as anticancer and antimalarial agents” (Eur J Med Chem, 2014)
